Among the data in ChEMBL document CHEMBL1154829, “Iridoids from Fraxinus excelsior with adipocyte differentiation-inhibitory and PPARalpha activation activity” (2010) are inhibition, Activity and activation values, retold here.

Activity calls are given as the source filed them. The rule behind the calls is not given here.

Experiment [1] has as its system 3T3-L1. Kind of experiment: Inhibition of adipocyte differentiation in mouse 3T3L1 cells assessed as inhibition of 2 deoxy-D[3H]glucose uptake at 0.05 mg/ml […] by scintillation counter relative to control. Type of experiment: functional.
Experiment [2] concerns 3T3-L1. Put plainly: Inhibition of adipocyte differentiation in mouse 3T3L1 cells assessed as inhibition of 2 deoxy-D[3H]glucose uptake at 0.2 mg/ml […] by scintillation counter relative to control. Type of experiment: functional.
In experiment [3] the target is T1, Peroxisome proliferator-activated receptor alpha (Homo sapiens) (UniProt Q07869).
T1 sequence (whole entry): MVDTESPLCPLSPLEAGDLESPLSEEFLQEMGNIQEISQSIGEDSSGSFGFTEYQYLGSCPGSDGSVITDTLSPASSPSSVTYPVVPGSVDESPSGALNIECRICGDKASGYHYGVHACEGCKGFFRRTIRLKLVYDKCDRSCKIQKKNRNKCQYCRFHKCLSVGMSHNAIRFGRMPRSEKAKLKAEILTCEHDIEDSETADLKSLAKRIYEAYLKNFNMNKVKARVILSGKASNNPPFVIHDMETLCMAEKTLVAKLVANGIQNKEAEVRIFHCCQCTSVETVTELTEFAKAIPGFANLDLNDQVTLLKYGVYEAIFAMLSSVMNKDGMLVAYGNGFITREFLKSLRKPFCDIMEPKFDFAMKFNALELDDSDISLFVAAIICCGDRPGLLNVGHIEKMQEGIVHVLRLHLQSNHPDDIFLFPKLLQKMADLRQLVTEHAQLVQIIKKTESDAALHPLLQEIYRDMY
Put plainly: Activation of PPARalpha transfected into HEK cells at 100 uM by luciferase assay. Type of experiment: cell-based. The note with it: HEK293. In short, it runs like this:
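HEK cells in DMEM with 10% FBS, 1% penicillin-streptomycin and 2 mM L-glutamine at 37 °C, 5% CO2. Seeded at 80 000/well 24 h before PEI transfection (1 µg plasmid, 4 h). Compounds dissolved in DMSO and added in supplemented DMEM for 48 h. Lysate luciferase read by luminometer, normalized to β-gal, relative to DMSO control. Three independent runs; mean ± SD.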

The target of experiment [4] is T2, Solute carrier family 2, facilitated glucose transporter member 4 (Homo sapiens) (UniProt P14672).
T2 sequence (whole entry): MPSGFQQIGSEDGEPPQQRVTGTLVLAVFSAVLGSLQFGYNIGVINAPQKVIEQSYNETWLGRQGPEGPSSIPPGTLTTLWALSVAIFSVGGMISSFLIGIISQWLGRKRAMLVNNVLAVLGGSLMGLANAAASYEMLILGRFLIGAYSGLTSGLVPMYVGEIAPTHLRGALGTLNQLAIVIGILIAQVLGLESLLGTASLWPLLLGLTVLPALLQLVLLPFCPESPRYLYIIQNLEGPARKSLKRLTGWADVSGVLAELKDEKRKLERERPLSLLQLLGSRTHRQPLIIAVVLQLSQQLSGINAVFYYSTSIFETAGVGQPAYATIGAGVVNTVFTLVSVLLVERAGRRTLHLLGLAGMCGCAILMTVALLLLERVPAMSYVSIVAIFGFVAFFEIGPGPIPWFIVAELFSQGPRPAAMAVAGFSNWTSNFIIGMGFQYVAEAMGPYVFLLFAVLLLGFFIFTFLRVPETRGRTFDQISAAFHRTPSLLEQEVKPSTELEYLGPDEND
Kind of experiment: Stimulation of GLUT4 glucose transport.

For experiment [5], the system named is 3T3-L1. Kind of experiment: Inhibition of adipocyte differentiation in mouse 3T3L1 cells assessed as inhibition of 2 deoxy-D[3H]glucose uptake at 1 mg/ml […] by scintillation counter relative to control. Type of experiment: functional.
In experiment [6] the test system is 3T3-L1. Put plainly: Inhibition of adipocyte differentiation in mouse 3T3L1 cells assessed as inhibition of 2 deoxy-D[3H]glucose uptake at 0.5 mg/ml after 15 mins by scintillation counter relative to control. Type of experiment: functional.
Experiment [7] relates to 3T3-L1. Kind of experiment: Inhibition of adipocyte differentiation in mouse 3T3L1 cells assessed as inhibition of 2 deoxy-D[3H]glucose uptake at 0.01 mg/ml […] by scintillation counter relative to control. Type of experiment: functional.
The subject of experiment [8] is 3T3-L1. Put plainly: Inhibition of adipocyte differentiation in mouse 3T3L1 cells assessed as inhibition of 2 deoxy-D[3H]glucose uptake at 0.1 mg/ml […] by scintillation counter relative to control. Type of experiment: functional.

The term inhibition denotes the relative decrease from the control value, in per cent. As to `C/C=C1/[C@H](O[C@@H]2O[C@H](CO[C@@H]3O[C@H](CO)[C@@H](O)[C@H](O)[C@H]3O)[C@@H](O)[C@H](O)[C@H]2O)OC=C(C(=O)OC)[C@H]1CC(=O)OCCc1ccc(O)cc1` [EXCELSIDE B], the inhibition at 50 µg/mL in the experiment with 3T3-L1 [1] is -16.7%. Further, the inhibition at 200 µg/mL with 3T3-L1 [2] was -30.8%. This molecule registered an Activity in experiment [3] of 24.8%. In addition, the activation result in experiment [4] is “inactive”. Besides, the inhibition at 1000 µg/mL with 3T3-L1 [5] is -24.3%. For the same molecule, the inhibition at 500 µg/mL with 3T3-L1 [6] is -22.7%.
`C/C=C1\C(CC(=O)OC[C@H]2O[C@@H](OCCc3ccc(O)cc3)[C@H](O)[C@@H](O)[C@@H]2O)C(C(=O)OC)=CO[C@H]1O[C@@H]1O[C@H](CO)[C@@H](O)[C@H](O)[C@H]1O` (stereo partly drawn) [NUZHENIDE]: the inhibition at 50 µg/mL in the experiment on 3T3-L1 [1] is -15.2%. In the experiment on 3T3-L1 [2], the inhibition at 200 µg/mL is -28.3%. This molecule yielded an Activity in experiment [3] of 12.2%. In addition, the activation entry in experiment [4] is “inactive”. In addition, the inhibition at 1000 µg/mL in the experiment with 3T3-L1 [5] was -38.2%. The inhibition at 500 µg/mL in the experiment with 3T3-L1 [6] is -27.9%.
On to `C/C=C1/[C@H](O[C@@H]2O[C@H](CO)[C@@H](O)[C@H](O[C@@H]3O[C@H](CO)[C@@H](O)[C@H](O)[C@H]3O)[C@H]2O)OC=C(C(=O)OC)[C@H]1CC(=O)Oc1ccc(CCO)cc1`, for which the inhibition at 50 µg/mL in the experiment on 3T3-L1 [1] was -17.1%. The inhibition at 10 µg/mL in the experiment on 3T3-L1 [7] was determined as 77.6%. The inhibition at 100 µg/mL with 3T3-L1 [8] was -49.7%.
`C/C=C1/[C@H](O[C@@H]2O[C@H](CO[C@@H]3O[C@H](CO)[C@@H](O)[C@H](O)[C@H]3O)[C@@H](O)[C@H](O)[C@H]2O)OC=C(C(=O)OC)[C@H]1CC(=O)OC` [EXCELSIDE A]: in the experiment on 3T3-L1 [1], the inhibition at 50 µg/mL was 30.9%. For the same molecule, the inhibition at 10 µg/mL in the experiment with 3T3-L1 [7] stood at 102%. Further, in experiment [4], the activation result was “inactive”. Moreover, the inhibition at 100 µg/mL with 3T3-L1 [8] was -16.6%.
As to `C/C=C1/[C@H](O[C@@H]2O[C@H](CO)[C@@H](O)[C@H](O)[C@H]2O)OC=C(C(=O)OC)[C@H]1CC(=O)OCCc1ccc(O)cc1` [LIGSTROSIDE], the inhibition at 50 µg/mL with 3T3-L1 [1] is -76.4%. Besides, the inhibition at 10 µg/mL with 3T3-L1 [7] is -9.3%. Moreover, the activation entry in experiment [4] was “inactive”. Further, in the experiment with 3T3-L1 [8], the inhibition at 100 µg/mL was -9.8%.
For `C/C=C1\[C@H](O[C@@H]2O[C@H](CO)[C@@H](O)[C@H](O)[C@H]2O)OC=C(C(=O)OC)[C@H]1CC(=O)OC` [OLEOSIDE DIMETHYL ESTER], the inhibition at 50 µg/mL with 3T3-L1 [1] is -7.3%. The Activity in experiment [3] is 27.9%. Moreover, the inhibition at 10 µg/mL in the experiment on 3T3-L1 [7] amounted to 78.2%. The activation result in experiment [4] was “inactive”. In addition, the inhibition at 100 µg/mL in the experiment with 3T3-L1 [8] is -81%.
Regarding `O=C(O)C1CN2C(N1)[C@H](O)[C@@H](O)[C@H](O)[C@H]2CO` (stereo partly drawn), the inhibition at 50 µg/mL in the experiment with 3T3-L1 [1] was 2.3%. Moreover, the inhibition at 200 µg/mL in the experiment on 3T3-L1 [2] was -8.3%. Moreover, in experiment [3], the Activity amounted to 21%. The activation entry in experiment [4] is “inactive”. For the same molecule, the inhibition at 1000 µg/mL in the experiment with 3T3-L1 [5] is -2.1%. The inhibition at 500 µg/mL in the experiment with 3T3-L1 [6] was -10.4%.
Take `C/C=C1\[C@H](O[C@@H]2O[C@H](CO)[C@@H](O)[C@H](O)[C@H]2O)OC=C(C(=O)OC)[C@H]1CC(=O)O`: the inhibition at 50 µg/mL in the experiment on 3T3-L1 [1] is -34.8%. The inhibition at 10 µg/mL in the experiment on 3T3-L1 [7] is -7.9%. Moreover, the activation result in experiment [4] was “inactive”. Further, the inhibition at 100 µg/mL in the experiment on 3T3-L1 [8] is -85.2%.
